Data taken from article PMC12234697 (Scientific Reports, 2025).
pIC50: −log10 of the molar value. Read-outs that look alike come from different tables or passages of the source.

Tests used:
precore mRNA and pgRNA = experiment: Measurement of intracellular HBV RNA by real-time PCR; type: cell-based, hepatitis B virus; conditions: HepG2.2.15.7 cells; hit compound 16 10 µM, 38 and 39 30 µM; n = 3
Method in brief: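 Total RNA from treated HepG2.2.15.7 cells was TRIzol-extracted and reverse-transcribed with DNase treatment. SYBR Green real-time PCR used primers PCP/BC1 for precore mRNA and PGP/BC1 for precore mRNA plus pgRNA, normalised to GAPDH. n = 3; Mann-Whitney U test, p < 0.05.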

[1] = tested on: LHBs protein and HBc protein; experiment: Western blot analysis of intracellular HBV proteins; type: cell-based, hepatitis B virus; conditions: HepG2.2.15.7 cells; hit compound 16 10 µM, 38 and 39 30 µM; n = 3
Method in brief: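 Treated HepG2.2.15.7 cells were lysed in RIPA buffer and soluble protein was run on SDS-PAGE, then transferred to PVDF. Blots were blocked, then given primary antibodies (including rabbit polyclonal anti-HBc; β-actin as loading control) at 4 °C overnight and secondaries 1 h at room temperature. ECL detection; bands quantified by densitometry, n = 3.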

[2] = tested on: HBV-expressing HepG2.2.15.7 cells; type: cell-based; conditions: Hepatitis B virus
Method in brief: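 HBV-producing HepG2.2.15.7 cells (derived from HepG2.2.15) were exposed to test compound at 0.1, 0.3, 1, 3, 10, 30 and 100 µM, […]. Enveloped Dane particles in the supernatant were captured by anti-HBs immunoprecipitation, and HBV DNA was then quantified by real-time PCR with S-gene primers/probe. Cell viability was read in parallel, n = 3. IC50 and CC50 were derived from dose curves.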

[3] = Cell viability of HepG2.2.15.7 cells; type: cell-based; conditions: human
Method in brief: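 HepG2.2.15.7 cells (stable high-level HBV expression) seeded at 1.5 × 10^5 cells/well, grown overnight and PBS-washed. Fresh medium with compound (0.1, 0.3, 1, 3, 10, 30, 100 µM final; DMSO stocks) added for 48 h. Cell viability measured, n = 3; CC50 derived from the dose-response.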

[4] = no reference given; cited from earlier work

pIC50 ([2]; HepG2.2.15.7, read-out: IC50 (HBV DNA after the immunoprecipitation)): 4.73
IC50 ([2]; HepG2.2.15.7, read-out: IC50 against HBV expressed in µg/mL): 2.8 µg/mL
Compound: C=C[C@H]1C[N@@]2CC[C@H]1C[C@@H]2[C@@H](O)c1ccnc2ccc(OC)cc12 [Compound 39, quinidine]
pgRNA level compared to a control (precore mRNA and pgRNA): no significant difference
precore mRNA level compared to a control (precore mRNA and pgRNA): no significant difference
HBc protein level (western blot) [1]: no significant differences
LHBs protein level (western blot) [1]: no significant differences
CC50 at 48 h [3]: 131 µM
effective blood concentration for arrhythmia [4]: 2.3 to 5.0 µg/mL
